Measurements: ChEMBL document CHEMBL4024746, “Nonpyrogenic Molecular Adjuvants Based on norAbu-Muramyldipeptide and norAbu-Glucosaminyl Muramyldipeptide: Synthesis, Molecular Mechanisms of Action, and Biological Activities in Vitro and in Vivo” (J Med Chem, 2017)
The source made the active and inactive calls. The rule behind the calls is not given here.

Assays:
Oryctolagus cuniculus [1] = test: Toxicity in New Zealand albino rabbit assessed as weight loss at 100 nmol/kg, sc using liposomal formulation measured up to 2 months post dose; assay type: organism-based; details: in vivo
Oryctolagus cuniculus [2] = test: Pyrogenic activity in Chinchilla rabbit assessed as change in maximum body temperature at 100 nmol/kg, iv using micellar foemulation measured at 30 mins time intervals; assay type: toxicity, organism-based; details: in vivo, 0.5 h
Outline: (§1)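 Standard rabbit pyrogenicity test, three animals per group, iv or modified sc application of free (micellar) or liposomal formulations. Maximum temperature rise (+ΔTmax) summed per group; sum below 1.1 °C classed as nonpyrogenic. Temperature followed a further 24 h for delayed pyrogenicity.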

Oryctolagus cuniculus [3] = test: Toxicity in New Zealand albino rabbit assessed as behavioral changes at 100 nmol/kg, sc using liposomal formulation measured up to 2 months post dose; assay type: organism-based; details: in vivo
[4] = target: Nucleotide-binding oligomerization domain-containing protein 2 (Homo sapiens) (UniProt Q9HC29); test: Agonist activity at human NOD2 receptor expressed in mouse Raw-Blue reporter cells at 10 uM after 24 hrs in presence of GSK717 by SEAP reporter gene assay
Chain of Nucleotide-binding oligomerization domain-containing protein 2 (Homo sapiens) (Q9HC29 whole entry, the tested form may be a part): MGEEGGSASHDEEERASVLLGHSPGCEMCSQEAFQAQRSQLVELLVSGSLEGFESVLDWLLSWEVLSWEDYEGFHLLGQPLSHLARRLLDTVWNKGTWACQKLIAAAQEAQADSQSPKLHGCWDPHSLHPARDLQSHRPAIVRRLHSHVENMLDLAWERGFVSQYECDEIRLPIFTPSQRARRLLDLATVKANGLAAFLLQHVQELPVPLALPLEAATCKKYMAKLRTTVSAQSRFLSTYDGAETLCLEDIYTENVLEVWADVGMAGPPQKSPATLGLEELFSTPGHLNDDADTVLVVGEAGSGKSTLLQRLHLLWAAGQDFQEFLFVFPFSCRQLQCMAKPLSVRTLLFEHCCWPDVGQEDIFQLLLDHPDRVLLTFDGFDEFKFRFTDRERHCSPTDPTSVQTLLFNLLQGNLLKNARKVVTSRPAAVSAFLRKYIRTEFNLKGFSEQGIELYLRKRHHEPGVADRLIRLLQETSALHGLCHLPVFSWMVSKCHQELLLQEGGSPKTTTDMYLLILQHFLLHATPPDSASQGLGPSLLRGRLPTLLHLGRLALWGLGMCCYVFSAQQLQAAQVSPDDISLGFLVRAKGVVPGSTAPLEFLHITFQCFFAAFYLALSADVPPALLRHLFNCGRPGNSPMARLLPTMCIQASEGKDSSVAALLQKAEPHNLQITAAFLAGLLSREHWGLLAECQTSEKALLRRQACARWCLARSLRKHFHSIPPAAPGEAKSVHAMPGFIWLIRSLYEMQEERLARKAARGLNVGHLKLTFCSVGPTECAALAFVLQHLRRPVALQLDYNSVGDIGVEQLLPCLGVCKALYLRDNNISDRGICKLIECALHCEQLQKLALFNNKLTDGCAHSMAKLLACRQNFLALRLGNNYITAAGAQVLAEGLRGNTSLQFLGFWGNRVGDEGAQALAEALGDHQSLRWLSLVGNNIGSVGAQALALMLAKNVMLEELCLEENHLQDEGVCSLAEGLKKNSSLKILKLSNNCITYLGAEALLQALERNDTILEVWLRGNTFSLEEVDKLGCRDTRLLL

Mus musculus = test: Immuno-stimulatory activity in ICR mouse assessed as induction of GM-progenitor cell proliferation in serum at […], sc using liposomal formulation measured after 6 hrs; assay type: functional, organism-based
Outline: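 Female ICR mice, 3 months old, four per group, given liposomal preparations sc at 100 nmol per dose in 200 μL. Serum collected 6 h later and added to cultured granulocyte–monocyte progenitors. GM-CFU colonies counted, with serum-free cells as baseline. Dunnett's test is used versus the infusion-solution control.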

Oryctolagus cuniculus [5] = test: Toxicity in New Zealand albino rabbit assessed as skin irritation at 100 nmol/kg, sc using liposomal formulation measured up to 2 months post dose; assay type: organism-based; details: in vivo
Oryctolagus cuniculus [6] = test: Toxicity in New Zealand albino rabbit assessed as necrosis at site of application at 100 nmol/kg, sc using liposomal formulation measured up to 2 months post dose; assay type: organism-based; details: in vivo
Oryctolagus cuniculus [7] = test: Pyrogenic activity in New Zealand albino rabbit assessed as change in maximum body temperature at 100 nmol/kg, sc using liposomal formulation measured at 30 mins time intervals for 9 to 24 hrs (reference value: 0.2 degC); assay type: toxicity, organism-based; details: in vivo; outline: as §1
[8] = target: NACHT, LRR and PYD domains-containing protein 3 (Homo sapiens, UniProt Q96P20); test: Agonist activity at NLRP3 in human […] cells assessed as induction of LPS-induced IL-1beta secretion by HEK-Blue reporter cell based assay
Chain of NACHT, LRR and PYD domains-containing protein 3 (Q96P20 whole entry, the tested form may be a part): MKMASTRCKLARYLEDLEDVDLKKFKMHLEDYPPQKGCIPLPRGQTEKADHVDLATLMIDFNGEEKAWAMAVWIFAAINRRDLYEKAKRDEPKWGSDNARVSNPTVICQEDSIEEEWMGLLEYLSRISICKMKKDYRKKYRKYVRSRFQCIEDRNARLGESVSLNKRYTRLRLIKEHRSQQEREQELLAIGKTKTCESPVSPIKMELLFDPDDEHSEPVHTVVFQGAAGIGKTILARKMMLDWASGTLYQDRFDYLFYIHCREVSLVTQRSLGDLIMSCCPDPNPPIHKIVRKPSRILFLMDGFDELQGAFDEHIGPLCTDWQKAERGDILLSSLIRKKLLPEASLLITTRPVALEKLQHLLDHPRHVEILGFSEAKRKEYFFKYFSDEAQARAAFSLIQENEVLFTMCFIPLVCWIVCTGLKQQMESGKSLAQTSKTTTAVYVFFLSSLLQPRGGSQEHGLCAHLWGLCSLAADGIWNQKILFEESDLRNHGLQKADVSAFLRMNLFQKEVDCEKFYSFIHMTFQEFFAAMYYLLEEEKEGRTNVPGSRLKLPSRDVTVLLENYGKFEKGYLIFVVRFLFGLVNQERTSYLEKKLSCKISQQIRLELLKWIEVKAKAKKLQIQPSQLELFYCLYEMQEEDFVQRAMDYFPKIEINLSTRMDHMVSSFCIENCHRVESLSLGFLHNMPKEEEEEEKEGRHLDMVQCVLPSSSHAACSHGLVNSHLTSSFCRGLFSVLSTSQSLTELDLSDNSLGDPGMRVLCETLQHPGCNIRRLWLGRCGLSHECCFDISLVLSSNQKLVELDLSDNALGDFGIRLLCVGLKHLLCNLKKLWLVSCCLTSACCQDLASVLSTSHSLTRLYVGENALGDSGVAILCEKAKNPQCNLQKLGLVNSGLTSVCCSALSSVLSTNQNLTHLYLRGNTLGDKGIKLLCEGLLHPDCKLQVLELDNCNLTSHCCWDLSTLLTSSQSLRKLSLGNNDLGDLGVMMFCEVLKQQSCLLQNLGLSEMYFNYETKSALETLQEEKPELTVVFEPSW
Outline: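 THP1-Null cells stimulated with compounds; mature IL-1β released is detected with HEK-Blue IL-1β cells through SEAP reporter activity in the supernatant, read colorimetrically with QUANTI-Blue. ATP serves as positive standard. Untreated HEK-Blue IL-1β cells serve as negative control; comparison by ANOVA with Dunnett's test.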

Oryctolagus cuniculus [9] = test: Toxicity in Chinchilla rabbit assessed as necrosis at site of application at 100 nmol/kg, iv using micellar formulation measured up to 2 months post dose; assay type: organism-based; details: in vivo
Oryctolagus cuniculus [10] = test: Toxicity in Chinchilla rabbit assessed as weight loss at 100 nmol/kg, iv using micellar formulation measured up to 2 months post dose; assay type: organism-based; details: in vivo
[11] = target: Nucleotide-binding oligomerization domain-containing protein 2 (Homo sapiens) (UniProt Q9HC29); test: Agonist activity at human NOD2 receptor expressed in mouse Raw-Blue reporter cells at 10 uM after 48 hrs in presence of gefitinib by SEAP reporter gene assay; assay type: cell-based
Oryctolagus cuniculus [12] = test: Toxicity in Chinchilla rabbit assessed as skin irritation at 100 nmol/kg, iv using micellar formulation measured up to 2 months post dose; assay type: organism-based; details: in vivo
Oryctolagus cuniculus [13] = test: Toxicity in Chinchilla rabbit assessed as behavioral changes at 100 nmol/kg, iv using micellar formulation measured up to 2 months post dose; assay type: organism-based; details: in vivo
[14] = target: Nucleotide-binding oligomerization domain-containing protein 2 (Homo sapiens) (UniProt Q9HC29); test: Agonist activity at human NOD2 receptor expressed in mouse Raw-Blue reporter cells at 10 uM after 48 hrs by SEAP reporter gene assay; assay type: cell-based
Outline: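 RAW 264.7-derived RAW-Blue cells carrying an NF-κB/AP-1-inducible SEAP reporter, exposed to compounds at 10 μM for 48 h. Colorimetric SEAP read-out at 650 nm. MDP serves as positive control. ANOVA with Dunnett's test versus untreated cells and versus MDP.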

[15] = target: T1, Nucleotide-binding oligomerization domain-containing protein 1 (Homo sapiens) (UniProt Q9Y239); test: Agonist activity at human NOD1 receptor expressed in HEK-Blue reporter cells at 10 uM after 48 hrs by SEAP reporter gene assay; assay type: cell-based
T1 sequence (whole entry): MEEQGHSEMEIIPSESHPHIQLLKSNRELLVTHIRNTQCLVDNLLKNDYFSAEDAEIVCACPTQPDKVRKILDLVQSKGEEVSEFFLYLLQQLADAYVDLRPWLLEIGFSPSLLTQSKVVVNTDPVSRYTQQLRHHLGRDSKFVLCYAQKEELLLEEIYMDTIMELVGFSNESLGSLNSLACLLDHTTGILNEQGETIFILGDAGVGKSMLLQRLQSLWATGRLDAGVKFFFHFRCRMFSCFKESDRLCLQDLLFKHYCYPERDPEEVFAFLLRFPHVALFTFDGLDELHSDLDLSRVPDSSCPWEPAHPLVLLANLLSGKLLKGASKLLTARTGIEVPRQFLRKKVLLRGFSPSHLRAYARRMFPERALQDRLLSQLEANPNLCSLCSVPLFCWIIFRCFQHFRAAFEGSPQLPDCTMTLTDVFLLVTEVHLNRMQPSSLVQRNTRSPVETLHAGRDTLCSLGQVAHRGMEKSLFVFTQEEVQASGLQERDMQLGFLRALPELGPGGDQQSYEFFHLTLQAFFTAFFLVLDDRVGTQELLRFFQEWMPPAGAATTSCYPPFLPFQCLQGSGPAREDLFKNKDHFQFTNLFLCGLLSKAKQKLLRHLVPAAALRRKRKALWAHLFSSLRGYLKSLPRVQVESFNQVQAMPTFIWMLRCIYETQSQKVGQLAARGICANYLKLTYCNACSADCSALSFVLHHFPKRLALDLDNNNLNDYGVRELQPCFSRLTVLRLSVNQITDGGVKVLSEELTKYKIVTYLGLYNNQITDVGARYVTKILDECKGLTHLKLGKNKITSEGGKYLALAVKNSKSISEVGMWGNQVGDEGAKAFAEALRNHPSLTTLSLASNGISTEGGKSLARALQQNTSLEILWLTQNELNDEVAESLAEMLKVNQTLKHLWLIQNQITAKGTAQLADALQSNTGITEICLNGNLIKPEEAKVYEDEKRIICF
Outline: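 HEK293 cells cotransfected with human NOD1 and an NF-κB/AP-1-inducible SEAP reporter, exposed to compounds at 10 μM for 48 h. SEAP is read at 650 nm with QUANTI-Blue. Diaminopimelic acid derivatives serve as NOD1 positive controls. Dunnett's test is used versus untreated cells.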

Activity [4] | Activity [8] | Activity [11] | Activity [14] | Activity [15] | SMILES | Activity (Oryctolagus cuniculus [1]) | deltaT (Oryctolagus cuniculus [2]) [°C] | Activity (Oryctolagus cuniculus [3]) | Activity (Mus musculus) | Activity (Oryctolagus cuniculus [5]) | Activity (Oryctolagus cuniculus [6]) | deltaT (Oryctolagus cuniculus [7]) [°C] | Activity (Oryctolagus cuniculus [9]) | Activity (Oryctolagus cuniculus [10]) | Activity (Oryctolagus cuniculus [12]) | Activity (Oryctolagus cuniculus [13])
inactive | Active | inactive | Active | inactive | CCCCCCCCCCCCCCCCCC(=O)NCCCC[C@H](NC(=O)CC[C@@H](NC(=O)[C@H](CC)NC(=O)CO[C@H]1[C@H](O[C@@H]2O[C@H](CO)[C@@H](O)[C@H](O)[C@H]2NC(C)=O)[C@@H](CO)OC(O)[C@@H]1NC(C)=O)C(N)=O)C(=O)O (some centres not stated) | Non-Toxic | 0.5 | Non-Toxic | Active | Non-Toxic | Non-Toxic | 0.4 | Non-Toxic | Non-Toxic | Non-Toxic | Non-Toxic
inactive | Active | inactive | Active | inactive | CCCCCCCCCCCCCCCCCC(=O)NCCCC[C@H](NC(=O)CC[C@@H](NC(=O)[C@H](CC)NC(=O)CO[C@H]1[C@H](O)[C@@H](CO)OC(O)[C@@H]1NC(C)=O)C(N)=O)C(=O)O (some centres not stated) | Non-Toxic | 0.4 | Non-Toxic | Active | Non-Toxic | Non-Toxic | 0.5 | Non-Toxic | Non-Toxic | Non-Toxic | Non-Toxic
inactive | Active | inactive | Active | inactive | CCCCCCCCCCCCCCCCCC(=O)N[C@H]1[C@H](O[C@H]2[C@H](OCC(=O)N[C@@H](CC)C(=O)N[C@H](CCC(=O)O)C(N)=O)[C@@H](NC(C)=O)C(O)O[C@@H]2CO)O[C@H](CO)[C@@H](O)[C@@H]1O (some centres not stated) | Non-Toxic | 0.5 | Non-Toxic | Active | Non-Toxic | Non-Toxic | 0.4 | Non-Toxic | Non-Toxic | Non-Toxic | Non-Toxic
inactive | – | inactive | Active | – | CCCCCCCCCCCCCCCCCC(=O)OC[C@H]1OC(O)[C@H](NC(C)=O)[C@@H](O[C@H](C)C(=O)N[C@@H](C)C(=O)N[C@H](CCC(=O)O)C(N)=O)[C@@H]1O (some centres not stated) | – | – | – | – | – | – | – | – | – | – | –
– | – | – | Active | – | C[C@H](NC(=O)[C@@H](C)O[C@H]1[C@H](O)[C@@H](CO)OC(O)[C@@H]1NC(=O)CO)C(=O)N[C@H](CCC(=O)O)C(N)=O (some centres not stated) | – | – | – | – | – | – | – | – | – | – | –
inactive | Active | inactive | Active | inactive | CCCCCCCCCCCCCCCCCC(=O)OC[C@H]1OC(O)[C@H](NC(C)=O)[C@@H](OCC(=O)N[C@@H](CC)C(=O)N[C@H](CCC(=O)O)C(N)=O)[C@@H]1O (some centres not stated) | Non-Toxic | 0.6 | Non-Toxic | Active | Non-Toxic | Non-Toxic | 0.6 | Non-Toxic | Non-Toxic | Non-Toxic | Non-Toxic
inactive | Active | inactive | Active | inactive | CCCCCCCCCCCCCCC(CCCCCCCCCCCCCC)C(=O)NCCCC[C@H](NC(=O)CC[C@@H](NC(=O)[C@H](CC)NC(=O)CO[C@H]1[C@H](O[C@@H]2O[C@H](CO)[C@@H](O)[C@H](O)[C@H]2NC(C)=O)[C@@H](CO)OC(O)[C@@H]1NC(C)=O)C(N)=O)C(=O)O (some centres not stated) | Non-Toxic | 0.4 | Non-Toxic | Active | Non-Toxic | Non-Toxic | 0.5 | Non-Toxic | Non-Toxic | Non-Toxic | Non-Toxic
inactive | Active | inactive | Active | inactive | CCCCCCCCCCCCCCC(CCCCCCCCCCCCCC)C(=O)OC[C@H]1OC(O)[C@H](NC(C)=O)[C@@H](OCC(=O)N[C@@H](CC)C(=O)N[C@H](CCC(=O)O)C(N)=O)[C@@H]1O (some centres not stated) | Non-Toxic | 0.6 | Non-Toxic | Active | Non-Toxic | Non-Toxic | 0.5 | Non-Toxic | Non-Toxic | Non-Toxic | Non-Toxic
– | – | – | inactive | – | C[C@H](N)C(=O)N[C@H](CCC(=O)NC12CC3CC(CC(C3)C1)C2)C(N)=O | – | – | – | – | – | – | – | – | – | – | –

SMILES | Activity [4] | Activity [8] | Activity [11] | Activity [14] | Activity [15] | Activity (Oryctolagus cuniculus [1]) | deltaT (Oryctolagus cuniculus [2]) [°C] | Activity (Oryctolagus cuniculus [3]) | Activity (Mus musculus) | Activity (Oryctolagus cuniculus [5]) | Activity (Oryctolagus cuniculus [6]) | deltaT (Oryctolagus cuniculus [7]) [°C] | Activity (Oryctolagus cuniculus [9]) | Activity (Oryctolagus cuniculus [10]) | Activity (Oryctolagus cuniculus [12]) | Activity (Oryctolagus cuniculus [13])
Nc1ncnc2c1ncn2[C@@H]1O[C@H](COP(=O)(O)OP(=O)(O)OP(=O)(O)O)[C@@H](O)[C@H]1O [ADENOSINE TRIPHOSPHATE] | – | Active | – | – | – | – | – | – | – | – | – | – | – | – | – | –
